Laboratory results taken from ChEMBL document CHEMBL4371030, “Synthesis and antitumor activity of biotinylated camptothecin derivatives as potent cytotoxic agents” (Bioorg Med Chem Lett, 2019).

Tests used:
Assay type in all cases: functional, cell-based
SW480 = assay: Cytotoxicity against human SW480 cells after 48 hrs by MTT assay; settings: SW480, 48 h
How it was run: (§1)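 MTT viability read-out on a human tumour panel: HL-60 leukaemia, SMMC-7721 hepatoma, A-549 lung, MCF-7 breast and SW480 colon carcinoma. Camptothecin and cisplatin were run alongside as positive controls. Potency is reported as the half-maximal inhibitory concentration (IC50) in μmol L-1.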

A549 = assay: Cytotoxicity against human A549 cells after 48 hrs by MTT assay; settings: A549, 48 h; how it was run: as §1
MCF7 = assay: Cytotoxicity against human MCF7 cells after 48 hrs by MTT assay; settings: MCF7, 48 h; how it was run: as §1
HL-60 = assay: Cytotoxicity against human HL60 cells after 48 hrs by MTT assay; settings: HL-60, 48 h; how it was run: as §1
SMMC-7721 = assay: Cytotoxicity against human SMMC7721 cells after 48 hrs by MTT assay; settings: SMMC-7721, 48 h; how it was run: as §1

Structure (SMILES)	IC50 (SW480)	IC50 (A549)	IC50 (MCF7)	IC50 (HL-60)	IC50 (SMMC-7721)
CC[C@@]1(O)C(=O)OCc2c1cc1n(c2=O)Cc2cc3cc(OC(=O)CCCC[C@@H]4SC[C@@H]5NC(=O)N[C@@H]54)ccc3nc2-1	0.55 µM	1.23 µM	2.3 µM	3.19 µM	3.32 µM
CCc1c2c(nc3ccccc13)-c1cc3c(c(=O)n1C2)COC(=O)[C@@]3(CC)OCc1cn(CCOCCOCCOCCOCCOCCNC(=O)CCCC[C@@H]2SC[C@@H]3NC(=O)N[C@@H]32)nn1	0.57 µM	5.18 µM	9.21 µM	4.77 µM	4.1 µM
CC[C@@]1(OC(=O)CCCCCNC(=O)CCCC[C@@H]2SC[C@@H]3NC(=O)N[C@@H]32)C(=O)OCc2c1cc1n(c2=O)Cc2cc3ccccc3nc2-1	> 40 µM	19.9 µM	21.5 µM	6.57 µM	15.3 µM
CCc1c2c(nc3ccccc13)-c1cc3c(c(=O)n1C2)COC(=O)[C@@]3(CC)OCc1cn(CCOCCOCCNC(=O)CCCC[C@@H]2SC[C@@H]3NC(=O)N[C@@H]32)nn1	> 40 µM	> 40 µM	> 40 µM	> 40 µM	> 40 µM
CCc1c2c(nc3ccccc13)-c1cc3c(c(=O)n1C2)COC(=O)[C@@]3(CC)OC(=O)CCCC[C@@H]1SC[C@@H]2NC(=O)N[C@@H]21	8.73 µM	1.14 µM	4.26 µM	1.81 µM	3.28 µM
CCc1c2c(nc3ccc(OC(=O)CCCC[C@@H]4SC[C@@H]5NC(=O)N[C@@H]54)cc13)-c1cc3c(c(=O)n1C2)COC(=O)[C@]3(O)CC	0.13 µM	0.52 µM	0.8 µM	3.31 µM	1.55 µM
CC[C@@]1(OC(=O)CCCC[C@@H]2SC[C@@H]3NC(=O)N[C@@H]32)C(=O)OCc2c1cc1n(c2=O)Cc2cc3ccccc3nc2-1	12.5 µM	3.47 µM	18.2 µM	2.3 µM	7.69 µM
CC[C@@]1(O)C(=O)OCc2c1cc1n(c2=O)Cc2cc3cc(OC(=O)CCCCCNC(=O)CCCC[C@@H]4SC[C@@H]5NC(=O)N[C@@H]54)ccc3nc2-1	0.45 µM	0.75 µM	0.34 µM	1.14 µM	1.85 µM
CCc1c2c(nc3ccc(OC(=O)CCCCCNC(=O)CCCC[C@@H]4SC[C@@H]5NC(=O)N[C@@H]54)cc13)-c1cc3c(c(=O)n1C2)COC(=O)[C@]3(O)CC	1.48 µM	0.23 µM	0.4 µM	0.76 µM	1.14 µM
CCc1c2c(nc3ccccc13)-c1cc3c(c(=O)n1C2)COC(=O)[C@@]3(CC)OC(=O)CCCCCNC(=O)CCCC[C@@H]1SC[C@@H]2NC(=O)N[C@@H]21	16.2 µM	3.08 µM	1.94 µM	0.84 µM	12.2 µM
CC[C@@]1(OCc2cn(CCOCCOCCNC(=O)CCCC[C@@H]3SC[C@@H]4NC(=O)N[C@@H]43)nn2)C(=O)OCc2c1cc1n(c2=O)Cc2cc3ccccc3nc2-1	6.05 µM	3.63 µM	3.47 µM	0.72 µM	4.77 µM
CC[C@@]1(O)C(=O)OCc2c1cc1n(c2=O)Cc2cc3ccccc3nc2-1 [CAMPTOTHECIN]	0.29 µM			< 0.064 µM	0.45 µM
CC[C@@]1(OCc2cn(CCOCCOCCOCCOCCOCCNC(=O)CCCC[C@@H]3SC[C@@H]4NC(=O)N[C@@H]43)nn2)C(=O)OCc2c1cc1n(c2=O)Cc2cc3ccccc3nc2-1	> 40 µM	> 40 µM	> 40 µM	> 40 µM	> 40 µM
